Results on 22 compounds are retold here after ChEMBL document CHEMBL1127433, “N6-substituted adenosine receptor agonists. Synthesis and pharmacological activity as potent antinociceptive agents” (J Med Chem, 1994).

Assay [1] concerns the target T1, Adenosine A2 receptor (Rattus norvegicus) (UniProt P29276+P30543). Description: Percent displacement from adenosine A2 receptor at 10e-7 M in rat striatal membrane in vitro. The class given is cell membranes. The conditions noted are these: Striatum.
Assay [2] concerns the target T2, Adenosine receptor A1 (Rattus norvegicus) (UniProt P25099).
T2 sequence (whole entry): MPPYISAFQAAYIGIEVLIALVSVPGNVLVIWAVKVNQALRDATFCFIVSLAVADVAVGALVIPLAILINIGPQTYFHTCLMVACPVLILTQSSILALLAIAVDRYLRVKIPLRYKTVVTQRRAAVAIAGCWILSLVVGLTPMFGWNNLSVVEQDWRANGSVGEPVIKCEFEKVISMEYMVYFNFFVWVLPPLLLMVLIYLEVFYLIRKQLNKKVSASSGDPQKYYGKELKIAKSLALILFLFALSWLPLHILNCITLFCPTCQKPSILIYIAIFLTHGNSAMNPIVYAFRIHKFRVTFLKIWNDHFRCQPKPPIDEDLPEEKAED
Description: Percent displacement from adenosine A1 receptor at 10e-7 M in rat brain membrane in vitro. Type of assay: cell membranes.

Assay [3] deals with T2, Adenosine receptor A1 (Rattus norvegicus). The assay is described as follows: Percent displacement from adenosine A1 receptor at 10e-5 M in rat brain membrane in vitro. Type of assay: cell membranes.
Assay [4] deals with Mus musculus. The assay is described as follows: Effective dose of compound for phenylbenzoquinone-Induced writhing in mice after peroral administration expressed as analgesic activity; Not dose dependent. Type of assay: functional. The conditions noted are these: po. The gist of the method:
(§1)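 Mice dosed orally (0.5 mL/20 g); 1 h later given 0.02% phenylbenzoquinone in hydroalcoholic solution ip (0.20-0.24 mL). Writhings and stretches counted from minute 5 to minute 10. Six animals per group. Inhibition taken against the control mean; ED50 (50% decrease) by linear regression.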
In general terms: Writhing tests count abdominal constrictions after an irritant is injected.

Assay [5] has as its target T1, Adenosine A2 receptor (Rattus norvegicus). Description: Percent displacement from adenosine A2 receptor at 10e-5 M in rat striatal membrane in vitro. The class given is cell membranes.
The target in assay [6] is T3, Adenosine receptor A1 (Rattus norvegicus, UniProt P25099).
T3 sequence (P25099 whole entry): T2 sequence (whole entry)
The assay is described as follows: Binding affinity for adenosine A1 receptor in vitro using rat brain membranes. The class given is cell membranes. A digest of the protocol: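 Whole rat brain membranes, homogenized in 50 mM Tris-HCl pH 7.4 and spun at 1090g then 48000g, pretreated with adenosine deaminase 1 U/mL for 30 min. Nonspecific binding defined with 10 μM PIA. Separated by GF/B filtration and scintillation counted, in triplicate. IC50 from log-logit regression, Ki via Cheng-Prusoff, one experiment.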

Assay [7] concerns the target Adenosine A2 receptor (Rattus norvegicus, UniProt P29276+P30543). Description: Binding affinity for adenosine A2 receptor in vitro using rat striatal membrane. Type of assay: cell membranes. A digest of the protocol:
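Rat striatal membranes in 50 mM Tris-HCl, 10 mM MgCl2, pH 7.7, adenosine deaminase treated (1 U/mL, 30 min). Incubated with [3H]NECA (4 nM, 50 μL) plus 0.11 μM cyclopentyladenosine and competitor for 60 min at 25 °C. Nonspecific binding defined with 5 μM NECA. GF/B filtration, scintillation counting, triplicate. IC50 from log-logit regression, Ki via Cheng-Prusoff, one experiment.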

Assay [8] relates to Mus musculus. Description: Effective dose for phenylbenzoquinone-induced writhing in mice after peroral administration expressed as analgesic activity. The class given is functional. The conditions noted are these: po. A digest of the protocol:
as §1

Assay [9] deals with Mus musculus. The assay is described as follows: Effective dose of compound for phenylbenzoquinone-Induced writhing in mice after peroral administration expressed as analgesic activity; Inactive. The class given is functional, organism-based. A digest of the protocol: as §1

pKi: −log10 of the molar value. The source made the active and inactive calls. No cut-off for these calls is given here. A value given as a limit tells only on which side of the number the result lay.

With `CSc1ccc2c(c1)c(CCNc1ncnc3c1ncn3C1O[C@H](C(=O)NC3CC3)[C@@H](O)[C@H]1O)cn2Cc1cc(C)ccc1C` (stereo not given in full), the Displacement came to 8% in assay [1], 13% in assay [2], 82% in assay [3] and 76% in assay [5]. The compound further returned an ED50 in assay [4] above 10 mg/kg.
Regarding `O=C(NC1CC1)[C@H]1OC(n2cnc3c(NCCc4cn(Cc5ccc(Cl)c(Cl)c5)c5ccccc45)ncnc32)[C@H](O)[C@@H]1O` (stereo not given in full), the Displacement in assay [1] came out at 24%; in [2], 52%; in [3], 100%; in assay [5], 81%. For the same compound, the pKi in assay [6] was 6.85. This compound came in with a Ki in [7] of 1400 nM. Also, the ED50 in assay [4] is above 30 mg/kg.
In the case of `CN(C)CCn1cc(CCNc2ncnc3c2ncn3C2O[C@H](C(=O)NC3CC3)[C@@H](O)[C@H]2O)c2ccccc21` (stereo not given in full), the Displacement in assay [1] was found to be 51%; in assay [2], 83%; in assay [3] it was 100%; in assay [5], 95%. In addition, the ED50 in assay [4] is above 60 mg/kg.
For `CCNC(=O)[C@H]1OC(n2cnc3c(NCCc4cn(Cc5cc(C)ccc5C)c5ccccc45)ncnc32)[C@H](O)[C@@H]1O` (stereo not given in full), the Displacement is 12% in assay [1], 38% in [2], 92% in [3] and 86% in assay [5]. This compound showed a pKi in [6] of 6.80. In [7], the Ki was found to be 660 nM. This compound also gave an ED50 in assay [4] below 2 mg/kg.
For `Cc1ccc(Cn2cc(CCNc3ncnc4c3ncn4C3O[C@H](C(=O)NC4CC4)[C@@H](O)[C@H]3O)c3ccccc32)cc1` (stereo not given in full), the Displacement in assay [1] came out at 21%; in assay [2], 37%; in assay [3], 97%; in assay [5], 89%. Moreover, in [6], the pKi was 6.89. This compound registered a Ki in assay [7] of 340 nM. This compound displayed a median effective dose (ED50) in [4] below 3 mg/kg.
With `Cc1ccc(Cn2cc(CCNc3ncnc4c3ncn4C3O[C@H](C(=O)NC4CC4)[C@@H](O)[C@H]3O)c3ccccc32)cc1C` (stereo not given in full), the Displacement turned out to be 13% in assay [1], 29% in assay [2], 96% in assay [3] and 83% in assay [5]. The compound further gave a pKi in [6] of 6.80. Also, the Ki in [7] turned out to be 820 nM. Moreover, the ED50 in [4] was above 30 mg/kg.
In the case of `C#CCn1cc(CCNc2ncnc3c2ncn3C2O[C@H](C(=O)NC3CC3)[C@@H](O)[C@H]2O)c2ccccc21` (stereo not given in full), the Displacement in assay [1] was 25%; in assay [2] it was 64%; in [3], 95%; in assay [5], 83%. Moreover, the ED50 in assay [4] was below 10 mg/kg.
The corresponding values for `Cc1ccc(C)c(Cn2c(-c3ccccc3)c(CCNc3ncnc4c3ncn4C3O[C@H](C(=O)NC4CC4)[C@@H](O)[C@H]3O)c3ccccc32)c1` (stereo not given in full) are 0%, 6%, 31%, 23% and above 30 mg/kg.
As for `O=C(NC1CC1)[C@H]1OC(n2cnc3c(NCCc4cn(CC5CC5)c5ccccc45)ncnc32)[C@H](O)[C@@H]1O` (stereo not given in full), the Displacement worked out at 25% in assay [1], 45% in assay [2], 97% in assay [3] and 87% in [5]. This compound had a pKi in assay [6] of 7.17. This compound returned a Ki in assay [7] of 190 nM. The same compound returned an ED50 in assay [4] above 10 mg/kg.
Take `OC[C@H]1OC(n2cnc3c(NCCc4cn(Cc5ccccc5)c5ccccc45)ncnc32)[C@H](O)[C@@H]1O` (stereo not given in full): the Displacement in assay [1] amounted to 30%; in [2], 67%; in [3] it was 100%; in assay [5], 95%. This compound also showed a pKi in assay [6] of 7.30. This compound had a Ki in assay [7] of 250 nM. In assay [4], this compound gave an ED50 above 30 mg/kg.
In assay [8], `Cc1ccc(C)c(Cn2cc(C(C)CNc3ncnc4c3ncn4[C@@H]3O[C@H](C(=O)NC4CC4)[C@@H](O)[C@H]3O)c3ccccc32)c1` (stereo not given in full) came in with an ED50 of 0.9 mg/kg. The Displacement was found to be 0% in assay [1], 28% in assay [2], 97% in [3] and 61% in assay [5]. Moreover, the pKi in [6] is 6.70. For the same compound, the Ki in assay [7] came out at 2500 nM.
Turning to `Cc1ccc(C)c(Cn2cc(CCNc3ncnc4c3ncn4[C@@H]3O[C@H](C(=O)NC4CC4)[C@@H](O)[C@H]3O)c3cc(Cl)ccc32)c1`, in [8], it took a dose of 6.3 mg/kg to reach the 50% effect level (ED50). The Displacement amounted to 10% in assay [1], 47% in [2], 99% in assay [3] and 77% in assay [5]. The compound further had a pKi in assay [6] of 6.82. Moreover, in assay [7], the Ki is given as 660 nM.
For the compound `O=C(NC1CC1)[C@H]1O[C@@H](n2cnc3c(NCCc4cn(Cc5cccnc5)c5ccccc45)ncnc32)[C@H](O)[C@@H]1O`, the Displacement was found to be 30% in [1], 78% in [2], 97% in assay [3] and 98% in [5]. Further, the pKi in assay [6] is 7.59. Also, the Ki in assay [7] is on record as 183 nM. Also, the ED50 in [4] was above 30 mg/kg.
Compound `CNC(=O)[C@H]1O[C@@H](n2cnc3c(NCCc4cn(Cc5cc(C)ccc5C)c5ccccc45)ncnc32)[C@H](O)[C@@H]1O` gave an ED50 in [8] of 10.2 mg/kg. Further, the Displacement in assay [1] is 0%; in assay [2], 12%; in [3] it was 80%; in assay [5] it was 68%. Besides, the pKi in assay [6] was 5.85. The Ki in assay [7] is reported as 3000 nM.
For the compound `COCCn1cc(CCNc2ncnc3c2ncn3[C@@H]2O[C@H](C(=O)NC3CC3)[C@@H](O)[C@H]2O)c2ccccc21`, it took a dose of 1.2 mg/kg to reach the 50% effect level in assay [8] (ED50). The Displacement in assay [1] was determined as 19%; in [2], 61%; in assay [3], 98%; in assay [5], 90%. The compound also had a negative logarithm of the Ki (pKi) in assay [6] of 7.64. In addition, the Ki in [7] is 370 nM.
As for `O=C(NC1CC1)[C@H]1OC(n2cnc3c(NCCc4cn(Cc5ccc(Br)cc5F)c5ccccc45)ncnc32)[C@H](O)[C@@H]1O` (stereo not given in full), the Displacement came to 23% in assay [1], 40% in [2], 96% in assay [3] and 92% in [5]. Moreover, the ED50 entry in [9] was “inactive”.
The corresponding values for `O=C(NC1CC1)[C@H]1OC(n2cnc3c(NCCc4cn(Cc5ccc(Cl)cc5)c5ccc(Cl)cc45)ncnc32)[C@H](O)[C@@H]1O` (stereo not given in full) are 23%, 49%, 100%, 79% and “inactive”.
The corresponding values for `CC(C)(CO)NC(=O)[C@H]1OC(n2cnc3c(NCCc4cn(Cc5ccc(Cl)cc5)c5ccccc45)ncnc32)[C@H](O)[C@@H]1O` (stereo not given in full) are 0%, 5%, 79%, 50% and “inactive”.
As to `O=C(NC1CC1)[C@H]1O[C@@H](n2cnc3c(NCCc4cn(C5CCCC5)c5ccccc45)ncnc32)[C@H](O)[C@@H]1O`, it took a dose of 1.5 mg/kg to reach the 50% effect level in assay [8] (ED50). In addition, the Displacement in assay [1] was found to be 28%; in assay [2], 21%; in assay [3], 96%; in assay [5], 90%. In [6], this compound showed a negative logarithm of the Ki (pKi) of 6.96. Further, in assay [7], the Ki is listed as 350 nM.
The compound `Cc1ccc(C)c(Cn2cc(CCNc3ncnc4c3ncn4[C@@H]3O[C@H](C(N)=O)[C@@H](O)[C@H]3O)c3ccccc32)c1` yielded an ED50 in assay [8] above 30 mg/kg. Also, the Displacement in assay [1] was found to be 0%; in assay [2], 17%; in assay [3] it was 87%; in [5], 61%. Further, the pKi in assay [6] was 6.29. Moreover, in assay [7], the Ki was 2600 nM.
Turning to `O=C(NC1CC1)[C@H]1O[C@@H](n2cnc3c(NCCc4cn(CCN5CCCC5)c5ccccc45)ncnc32)[C@H](O)[C@@H]1O`, the ED50 in assay [8] stood at 44.2 mg/kg. Besides, the Displacement in assay [1] amounted to 53%; in assay [2] it was 96%; in assay [3], 100%; in assay [5] it was 95%. The compound further showed a pKi in assay [6] of 8.12. This compound also displayed an inhibition constant Ki in [7] of 58 nM.
With `CC(C)n1cc(CCNc2ncnc3c2ncn3[C@@H]2O[C@H](C(=O)NC3CC3)[C@@H](O)[C@H]2O)c2ccccc21`, it took a dose of 1.6 mg/kg to reach the 50% effect level in [8] (ED50). Besides, the Displacement in assay [1] is 14%; in assay [2], 4%; in [3] it was 87%; in assay [5], 91%. In assay [6], this compound gave a pKi of 6.92. This compound returned a Ki in assay [7] of 390 nM.

For orientation: ED50 means the dose at which the effect has come halfway, by size or by number of responders. Broadly, the pKi is the Ki on a negative log10 scale, so that one unit is a factor of ten. Higher therefore signals a small Ki. What is called Ki is a dissociation constant, usually derived from enzyme kinetics or from competition with a known ligand. The low end stands for higher affinity, the high end for lower affinity.
